# Records with an inconclusive call do not appear. Activity calls are given as the source filed them.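 Rule for the calls: active = compounds whose fitted caspase activation AC50 is no more than tenfold above the top tested dose; inconclusive = flat fit with 30 to 70% activity, or a failed fit; inactive = the rest.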
# Test system: MEF Bax/Bak KO A1-BIM, caspase-Glo luminescence, 3 h
# Assay: caspase activation in Bax/Bak-deficient MEFs, dose response, counter-screen for A1 inhibitor project, cell-based, Bax-Bak knockout MEF, A1-2A-BIM, luminescence (AID 449754);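 note: counterscreen where caspase activation signals off-target toxicity not A1 inhibition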
# Procedure, shortened: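 Material: A1-2A-BIM MEFs lacking Bax and Bak / Buffer or medium: RPMI-1640, 10% FBS / Compound: 100 nL pinned compound per well / Timing: 3 h compound at 37 °C, 1 h detection at RT / Technique: CaspaseGlo luminescence, reagent diluted 1:1 in 50 mM HEPES / Read-out basis: caspase activity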
row,SMILES,AC50
1,COc1ccccc1CCNC(C)CCc1ccc(O)cc1 (stereo not given),> 35 µM (inactive)
2,CCOc1cc(C(=O)CSc2nnc(CNc3ccc(Cl)cc3)o2)ccc1NC(=O)CC,17.6 µM
3,Cn1cc([N+](=O)[O-])c(C(=O)Nc2cc(Oc3ccccc3)cc([N+](=O)[O-])c2)n1,> 35 µM (inactive)
4,Cc1ccc(Sc2c([N+](=O)[O-])c(=O)n(C)c3ccccc23)cc1,> 35 µM (inactive)
5,C=C1CCc2c([nH]c3ccc(OCC(C)C)cc23)C1=O,16.6 µM
6,COc1cc(/C=C(/C#N)c2nc3ccccc3[nH]2)ccc1OCC(=O)Nc1ccccc1C,7.39 µM
7,O=C(Nc1ccc(O)c2c(=O)cc(-c3cccc(Cl)c3)oc12)c1cccc(Cl)c1,> 35 µM (inactive)
8,Nc1nc(F)nc2c1ncn2[C@@H]1O[C@H](CO)[C@@H](O)[C@H]1O,> 35 µM (inactive)
9,CCOc1ccc(NCc2cccn2-c2nnc(N3CCC(C(=O)NCCCN4CC(C)CC(C)C4)CC3)s2)cc1 (stereo not given),> 35 µM (inactive)
10,CCOC(=O)CSC1=N/C(=C/c2ccc(-n3cncn3)cc2)C(=O)N1C(C)=O,> 35 µM (inactive)
11,Cc1ccc(S(=O)(=O)c2nnn3c2nc(Nc2cccc(C)c2)c2ccccc23)cc1,> 35 µM (inactive)
12,COc1ccc2c(c1)[nH]c1c(=O)n(/N=C/C3C(C)C=C(C)CC3C)c(=O)[nH]c12 (stereo not given),> 35 µM (inactive)
13,O=C(CN(c1ccc(Br)cc1)S(=O)(=O)c1ccc(Cl)c([N+](=O)[O-])c1)NCCc1ccccc1,> 35 µM (inactive)
14,CCC(Sc1nc2cc3c(cc2c(=O)n1Cc1ccco1)OCO3)C(=O)Nc1cccc(OC)c1 (stereo not given),> 35 µM (inactive)
15,CN(C)CCCN(C(=O)c1cc2cc([N+](=O)[O-])ccc2s1)c1nc2cc3c(cc2s1)OCCO3,> 35 µM (inactive)
16,O=C(NC[C@H]1CCCO1)c1cccc2c1C(=O)c1ccc(-c3ccc(F)cc3OCc3ccccc3)cc1S2(=O)=O,> 35 µM (inactive)
17,CC(=O)Nc1ncnc2c1c(-c1ccc(Cl)cc1)nn2C(C)(C)C,> 35 µM (inactive)
18,CN(C)CCN(C(=O)/C=C/c1cccs1)c1nc2c(F)cc(F)cc2s1,> 35 µM (inactive)
19,Oc1[nH]c2ccc(Br)cc2c1N=NC(=S)Nc1ccc(F)cc1,> 35 µM (inactive)
20,Cc1ccc(S(=O)(=O)N(C)Cc2ccc(C(=O)N/N=C/c3ccc(OC(F)F)cc3)cc2)cc1,> 35 µM (inactive)
21,COc1cc(C(=O)Nc2cc3c(cc2N2CCCCC2)n(C)c(=O)n3C)cc(OC)c1OC,> 35 µM (inactive)
22,COc1cccc(C(=O)C(C#N)=C(SC)SC)c1,> 35 µM (inactive)

row,SMILES,AC50
1,COc1ccc(C2CC(c3c(O)cc(C)oc3=O)=NCCS2)c(OC)c1 (stereo not given),> 35 µM (inactive)
2,COc1cc2c(-c3ccccc3)c(C)oc2cc1/C=N/NC(N)=S,> 35 µM (inactive)
3,CCOC(=O)/C=c1\s/c(=C\c2ccc(C(=O)OC)cc2)c(=O)n1CC(=O)Nc1ccccc1,> 35 µM (inactive)
4,Cc1cc(NC(=O)/C(C#N)=C/c2ccc(-c3ccc(SC(F)F)cc3)o2)n(-c2ccccc2)n1,> 35 µM (inactive)
5,CC1=CC(=O)C(C(C)C)=C/C1=N/OS(=O)(=O)c1ccccc1,7.41 µM
6,CCCCN1C(=O)/C(=C2/Sc3ccccc3N2C)S/C1=N\c1ncn[nH]1,> 35 µM (inactive)
7,O=C1/C(=C\c2c(NCCOCCO)nc3ccccn3c2=O)SC(=S)N1Cc1ccco1,> 35 µM (inactive)
8,COc1ccc(OC)c(NC(=O)c2cc3c(Cl)nc4ccccc4c3s2)c1,> 35 µM (inactive)
9,CC1(C)C[C@H](O)[C@]2(CO)[C@H](O)C[C@]3(C)C(=CCC4[C@@]5(C)CC[C@H](O)C(C)(C)C5CC[C@]43C)[C@@H]2C1 (stereo not given in full),> 35 µM (inactive)
10,COC(=O)CSc1nc(N)c2c3c(sc2n1)C(c1ccccc1)SC(c1ccccc1)C3 (stereo not given),> 35 µM (inactive)
11,CCc1ccccc1NC(=O)C(CC)Sc1nc2cc3c(cc2c(=O)n1Cc1ccco1)OCO3 (stereo not given),> 35 µM (inactive)
12,CC(C)(C)C1C/C(=C/c2ccccn2)C(=O)/C(=C/c2ccccn2)C1 (stereo not given),8.26 µM
13,N#Cc1cccnc1N1CCN(C(=O)c2cccc3c2C(=O)c2ccc(-c4ccc(Cl)c(C(F)(F)F)c4)cc2S3(=O)=O)CC1,> 35 µM (inactive)
14,Cc1[nH]nc2nc(SCC(=O)NCCC3=CCCCC3)n(-c3ccc(Br)cc3)c(=N)c12,18.6 µM
15,COc1ccc2c(-c3cc4ccc(OCc5ccc(F)cc5)cc4oc3=O)cc(=O)oc2c1,36.6 µM
16,COc1ccc(OC[C@@H](O)CNC(=O)c2cccc3c2C(=O)c2ccc(-c4ccc(F)cc4OCc4ccccc4)cc2S3(=O)=O)cc1,> 35 µM (inactive)
17,COc1ccc(OC)c2sc(N(CCCN(C)C)C(=O)c3ccc(S(=O)(=O)N4CCc5ccccc5C4)cc3)nc12,> 35 µM (inactive)
18,CN1C2CCC1/C(=C/c1ccccn1)C(=O)/C2=C\c1ccccn1,> 35 µM (inactive)
19,Cc1occc1-c1nnc(SCC(=O)NCCc2ccccc2)n1Cc1ccccc1,> 35 µM (inactive)
20,CC(=O)Nc1ccc(NC(=O)C(=O)NCC(c2ccco2)N2CCc3ccccc32)cc1 (stereo not given),35.8 µM
21,O=C(Nc1ccc2oc(-c3ccccc3F)nc2c1)c1ccccc1F,> 35 µM (inactive)
22,COc1cc2c(cc1NC(=O)COC(=O)/C=C/c1ccccc1)oc1ccccc12,> 35 µM (inactive)

row,SMILES,AC50
1,COc1ccc(-c2c(C#N)c(N)nc(Sc3ccc(Cl)cc3)c2C#N)cc1,> 35 µM (inactive)
2,CN(C)CCCN(C(=O)c1ccc(S(=O)(=O)N2CCc3ccccc3C2)cc1)c1nc2ccc(F)cc2s1,> 35 µM (inactive)
3,COc1ccc(C[C@H]2NC[C@H](O)[C@H]2OC(C)=O)cc1,> 35 µM (inactive)
4,Cc1ccc2c(c1)c(C1=c3ccccc3=NC1=O)c(O)n2C,> 35 µM (inactive)
5,CCOc1ccc(OCC(=O)N(CCC2=CCCCC2)c2c(N)n(Cc3ccccc3)c(=O)[nH]c2=O)cc1,18.8 µM
6,Cc1ccc(C)c(S(=O)(=O)NCC(=O)Nc2sc3c(c2C(N)=O)CCC(C)C3)c1 (stereo not given),> 35 µM (inactive)
7,CCOc1cccc(C(=O)Nc2cccc(-c3nnc(-c4ccc(C)cc4)o3)c2)c1,35.7 µM
8,CSC[C@@H]1NC(=S)N(c2ccc(C)cc2)C1=O,> 35 µM (inactive)
9,COc1cc2cnc(-c3ccccc3)c(-c3cccc(C(F)(F)F)c3)c2cc1OC,> 35 µM (inactive)
10,CCOC(=O)c1sc(NC(=O)CSc2nc(C)cc(C)c2C#N)c(C#N)c1C,> 35 µM (inactive)
11,COc1cc(/C=C(/C#N)C(=O)Nc2ccc(Cl)cc2)ccc1Oc1nc(Cl)ncc1F,> 35 µM (inactive)
12,O=c1c(Cl)c(Cl)cnn1Cc1ccccc1Cl,> 35 µM (inactive)
13,CC1=NNC(=O)/C1=C\c1cn(-c2ccccc2)nc1-c1cccs1,7.61 µM
14,CCc1ccc(Oc2coc3cc(OCC(=O)Nc4cc(C)ccc4C)ccc3c2=O)cc1,> 35 µM (inactive)
15,O=C(NCc1ccccc1Br)c1cccc2c1C(=O)c1ccc(-c3ccc(OC(F)(F)F)cc3)cc1S2(=O)=O,> 35 µM (inactive)
16,CCS(=O)(=O)c1ncc(Cl)c(C(=O)Nc2ccccc2OC)n1,> 35 µM (inactive)
17,C#CC(=O)N(c1cc(OC)ccc1OC)C(C(=O)NC1CCCC1)c1cccs1 (stereo not given),> 35 µM (inactive)
18,CC(=O)[C@]1(O)Cc2c(O)c3c(c(O)c2[C@@H](O[C@H]2C[C@H](N)[C@H](O)[C@H](C)O2)C1)C(=O)c1ccccc1C3=O,> 35 µM (inactive)
19,O=C(Nc1ccc(-c2nc3cc(NC(=O)c4cccs4)ccc3o2)cc1)c1cccs1,> 35 µM (inactive)
20,NC(=S)c1cn(C2OC(CO)C(O)C2O)c2ncnc(N)c12 (stereo not given),> 35 µM (inactive)
21,Cc1cccc(NC(=O)/C(C#N)=C/c2cn(CC(=O)NCc3ccco3)c3ccccc23)c1,> 35 µM (inactive)
22,O=C(c1ccc(COc2ccc3ccccc3c2)o1)N1N=C(C(F)F)CC1(O)C(F)F (stereo not given),> 35 µM (inactive)

row,SMILES,AC50
1,CC1CCN(Cc2c(C(=O)N/N=C/c3ccc(C(C)(C)C)cc3)nnn2-c2nonc2N)CC1,> 35 µM (inactive)
2,Cc1ccc(N(Cc2cc(=O)[nH]c3ccccc23)C(=O)CCl)cc1,> 35 µM (inactive)
3,O=C(/C=C/c1ccc(F)cc1)NC(=S)Nc1ccccc1C(=O)NC1CCCCC1,> 35 µM (inactive)
4,COc1cc(NC(=O)c2ccccc2)c(OC)cc1NC(=O)Cc1ccc(Br)cc1,> 35 µM (inactive)
5,CCc1cc2c(=O)c(-c3cnn(-c4ccccc4)c3)c(C)oc2cc1OCC(=O)Nc1cccc(C)c1,> 35 µM (inactive)
6,COc1ccc(NC(=O)c2cccc3c2C(=O)c2ccc(-c4ccc(F)cc4OCc4ccccc4)cc2S3(=O)=O)cc1,> 35 µM (inactive)
7,CCc1nnc(NC(=O)c2nc(S(=O)(=O)Cc3ccccc3)ncc2Cl)s1,> 35 µM (inactive)
8,COc1cc(-c2cc(-c3ccccc3)nc(SCC(=O)Nc3nccs3)c2C#N)cc(OC)c1OC,> 35 µM (inactive)
9,CC(C)CC(NC(=O)c1ccc(Cl)cc1)C(=O)OCC(=O)c1ccc2c(c1)NC(=O)CO2 (stereo not given),6.3 µM
10,Cc1c(C=O)c(C=O)c(C)n1Cc1ccccc1,> 35 µM (inactive)
11,COc1ccc2c(c1)CCc1c(C(=O)Nc3cc(C)n(Cc4ccc(Cl)cc4)n3)noc1-2,7.59 µM
12,CC(=O)OC(C)(C)/C=C/C(=O)C(C)(O)C1[C@H](O)C[C@@]2(C)C3CC=C4C(CC[C@@H](O)C4(C)C)[C@]3(CO)C(=O)C[C@]12C (stereo not given in full),> 35 µM (inactive)
13,COc1ccc(C(=O)/C=C/C(=O)N(CC(=O)NC2CCCCC2)Cc2cccs2)c(O)c1,> 35 µM (inactive)
14,O=S1(=O)CCOC[C@H](CC2CCCCC2)N1Cc1cccc(Cl)c1,> 35 µM (inactive)
15,Cc1cc(C)cc(Cn2ncc(Cl)c(Cl)c2=O)c1,> 35 µM (inactive)
16,Cc1ccc(C)c(NC(=S)NC(NC(=O)Cc2cccc3ccccc23)C(Cl)(Cl)Cl)c1 (stereo not given),24.1 µM
17,CC(=O)Nc1sc(N/N=C\c2cccc(Cl)c2)nc1-c1cccs1,> 35 µM (inactive)
18,COc1ccc(S(=O)(=O)N2CC(O)CC2C(=O)OCC(=O)Nc2ccc(Cl)cn2)cc1 (stereo not given),> 35 µM (inactive)
19,CCc1ccc2nc(N(CCCN(C)C)C(=O)c3ccc(S(=O)(=O)N4CCc5ccccc5C4)cc3)sc2c1,> 35 µM (inactive)
